In ChEMBL document CHEMBL3232936, “Synthesis, biological activity, distribution and membrane permeability of novel spiro-thiazines as potent neuroprotectors” (Eur J Med Chem, 2014):
pIC50: −log10 of the molar value.

Key:
[1] = tested on: Brain; assay: Inhibition of glutamate-induced [45Ca2+] uptake in synaptosomes in rat brain cortex after 5 mins by scintillation counting; type: functional, subcellular
Outline: (§1)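 Synaptosomal P2 fraction from brain cortex of 8–11-day-old rats, suspended in buffer A (132 mM NaCl, 5 mM KCl, 5 mM HEPES, pH 7.4) and kept at 0 °C. Glutamate-stimulated 45Ca2+ uptake with test compound, 5 min at 37 °C. Stopped by GF/B filtration, three washes with cold buffer B (145 mM KCl, 10 mM Tris, 5 mM Trilon B), scintillation counting. Initial screen at 100 µM; concentration dependence followed when inhibition reached 50% or more. MK-801 positive control.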

[2] = Partition coefficient, log D of the compound in n-octanol-buffer at pH 7.4 by isothermal saturation method; type: physicochemical
Outline: (§2)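 Isothermal saturation method at 25 °C, partitioning between n-octanol or n-hexane and phosphate buffer pH 7.4 (KH2PO4, Na2HPO4, NaCl, NaN3). Compound concentrations measured spectrophotometrically against calibration curves; coefficient taken as the ratio of concentration in the organic phase to that in buffer.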

[3] = Partition coefficient, log D of the compound in hexane-buffer at pH 7.4 by isothermal saturation method; type: physicochemical; outline: as §2
[4] = Apparent permeability of the compound across phospholipid vesicle-based barrier; type: physicochemical; settings: not told
Outline: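 Phospholipid vesicle-based barrier from egg phosphatidylcholine liposomes (6% w/v in phosphate buffer with 10% v/v ethanol), extruded onto 0.65 µm mixed cellulose ester filter inserts (0.33 cm²). Donor: compound in pH 7.4 phosphate buffer; acceptor: same buffer. Room temperature, no agitation, 12–24 h, inserts moved to fresh buffer. UV-absorbance read-out; Papp from steady-state flux under sink conditions; at least triplicate, mean ± SD.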

[5] = tested on: Brain; assay: Inhibition of glutamate-induced [45Ca2+] uptake in synaptosomes in rat brain cortex assessed as biological activity coefficients (K43/21) after 5 mins by scintillation counting relative to control; type: functional, subcellular; set-up: concentration or dose not given beside the values; outline: as §1

SMILES	pIC50 [1]	logD [2]	logD [3]	Papp [4]	Activity [5]
Cc1cc(C)c(NC2=NCCC3(CCCCC3)S2)c(C)c1	5.03	2.05	1.48	11.3 ×10⁻⁶ cm/s	2.6%
Fc1ccc(NC2=NCCC3(CCCCC3)S2)cc1Cl		2.03	0.95	7.36 ×10⁻⁶ cm/s	81.5%
CNC1=NCCC2(CCCCC2)S1		0.88	0.91	2.7 ×10⁻⁶ cm/s	134%
CCc1ccc(NC2=NCCC3(CCCCC3)S2)cc1	4.93	2.31	1.75	41 ×10⁻⁶ cm/s	0%
CCNC1=NCCC2(CCCCC2)S1		1.38	0.72	8.78 ×10⁻⁶ cm/s	65.3%
Clc1ccc(NC2=NCCC3(CCCCC3)S2)cc1	4.45	2.5	1.34	27.8 ×10⁻⁶ cm/s	12.7%
NC1=NCCC2(CCCCC2)S1		1.57	1.22	7.33 ×10⁻⁶ cm/s	91.4%
CC(=O)c1cccc(NC2=NCCC3(CCCCC3)S2)c1		2.37	1.31	74.7 ×10⁻⁶ cm/s	67.3%
Clc1ccc(NC2=NCCC3(CCCCC3)S2)cc1Cl		2.45	1.24	3.1 ×10⁻⁶ cm/s	76.9%
CCc1cccc(CC)c1NC1=NCCC2(CCCCC2)S1	5.10	1.88	1.28	21.6 ×10⁻⁶ cm/s	3.5%
CC(C)c1ccc(NC2=NCCC3(CCCCC3)S2)cc1	5.21	1.57	1.45	15.7 ×10⁻⁶ cm/s	0%
c1ccc(NC2=NCCC3(CCCCC3)S2)cc1	4.20	1.02	1.69	1.81 ×10⁻⁶ cm/s	33.2%
FC(F)(F)c1ccc(NC2=NCCC3(CCCCC3)S2)cc1	4.11	2.18	1.31	3.06 ×10⁻⁶ cm/s	42.1%
Cc1ccc(NC2=NCCC3(CCCCC3)S2)cc1Cl	4.05	2.44	0.91	23.9 ×10⁻⁶ cm/s	45.9%
Cc1ccc(NC2=NCCC3(CCCCC3)S2)cc1	4.50	1.56	1.48	5.67 ×10⁻⁶ cm/s	20.4%
CC(=O)c1ccc(NC2=NCCC3(CCCCC3)S2)cc1	4.09	1.97	1.88	2.55 ×10⁻⁶ cm/s	45.1%
Oc1ccc(NC2=NCCC3(CCCCC3)S2)cc1		1.96		1.72 ×10⁻⁶ cm/s	73.5%
O=C(NC1=NCCC2(CCCCC2)S1)c1ccccc1		1.55	1.51	3.18 ×10⁻⁶ cm/s	78.1%
Brc1ccc(NC2=NCCC3(CCCCC3)S2)cc1		2.53	1.36	90.3 ×10⁻⁶ cm/s	56.5%
Cc1cccc(C(C)C)c1NC1=NCCC2(CCCCC2)S1	4.68	2.36	1.5	9.04 ×10⁻⁶ cm/s	5.4%
COc1ccc(NC2=NCCC3(CCCCC3)S2)cc1	4.07	0.8	1.45	1.11 ×10⁻⁶ cm/s	45.7%
Nc1ccc(NC2=NCCC3(CCCCC3)S2)cc1		1.88	-0.52	2.04 ×10⁻⁶ cm/s	115%
